High-throughput results as filed in PubChem.
Rows were chosen to be rich in hits. Some 2.5% of all compounds tested hit in one or more screens of this group.
TRPC4 potent: allosteric potentiators of mouse TRPC4 channel; Q9QUQ5; HEK293 TRPC4beta/mu-opioid, DAMGO EC20, Fluo-4 Ca2+ flux; active compounds read high; B-score at 10 µM; actives 0.42% (n = 310,000); AID 2227;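 active = B-score of calcium response area above 5 SD of library B-scores, with initial fluorescence ratio within 5 SD of library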;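 note: B-score of integrated fluorescence ratio over time as area under calcium response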
Target sequence (Q9QUQ5 whole entry, looked up): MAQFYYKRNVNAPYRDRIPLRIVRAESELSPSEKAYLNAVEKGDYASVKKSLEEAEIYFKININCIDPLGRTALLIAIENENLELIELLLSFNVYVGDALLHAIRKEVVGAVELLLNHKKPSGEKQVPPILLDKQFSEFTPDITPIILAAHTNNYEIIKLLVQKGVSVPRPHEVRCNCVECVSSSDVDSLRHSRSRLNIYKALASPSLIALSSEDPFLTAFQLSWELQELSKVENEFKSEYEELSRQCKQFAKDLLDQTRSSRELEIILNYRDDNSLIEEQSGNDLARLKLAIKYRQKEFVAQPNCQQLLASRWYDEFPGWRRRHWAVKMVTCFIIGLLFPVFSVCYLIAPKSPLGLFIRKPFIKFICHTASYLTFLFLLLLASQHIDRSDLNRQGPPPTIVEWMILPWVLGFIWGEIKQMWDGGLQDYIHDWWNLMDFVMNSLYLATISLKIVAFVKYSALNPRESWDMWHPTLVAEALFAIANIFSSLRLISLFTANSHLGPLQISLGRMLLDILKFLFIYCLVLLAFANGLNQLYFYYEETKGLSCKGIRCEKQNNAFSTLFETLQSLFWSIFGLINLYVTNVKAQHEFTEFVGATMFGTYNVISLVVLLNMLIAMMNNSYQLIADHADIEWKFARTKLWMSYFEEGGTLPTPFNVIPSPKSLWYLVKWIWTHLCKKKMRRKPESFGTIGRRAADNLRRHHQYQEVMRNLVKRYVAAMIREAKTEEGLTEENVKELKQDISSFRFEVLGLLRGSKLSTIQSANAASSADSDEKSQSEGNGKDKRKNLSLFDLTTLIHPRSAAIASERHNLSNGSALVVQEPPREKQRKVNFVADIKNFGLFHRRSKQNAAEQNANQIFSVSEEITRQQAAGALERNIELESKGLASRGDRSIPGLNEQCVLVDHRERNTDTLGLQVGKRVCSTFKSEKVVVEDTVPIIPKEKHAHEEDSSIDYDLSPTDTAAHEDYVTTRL
TRPC4 act: activators of mouse TRPC4 channel. Q9QUQ5. HEK293 TRPC4beta/mu-opioid, Fluo4 calcium fluorescence; active compounds read high. B-score at 10 µM. actives 0.49% (n = 310,000);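 active = B-score above 5 SD of library B-scores, and initial fluorescence ratio not above library mean plus 5 SD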;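 note: positive B-score marks a calcium rise read as TRPC4 activation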
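Assay system – TRPC4beta and mu-opioid receptor HEK293 stable cells · Measured by – Fluo4 fluorescence, kinetic · Schedule – dye loading 45 min room temperature, 110 s kinetic read · Read-out – B-scored integrated calcium fluorescence ratio · Controls – buffer and maximal DAMGO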
TRPC6 activator: mouse TRPC6 channel activation | Q61143 | HEK293-TRPC6 membrane potential dye fluorescence; active compounds read high | B-score at 10 µM | actives 0.13% (n = 310,000) | AID 2550;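 active = B-score of the integrated fluorescence ratio above library mean plus 3 SD, and starting fluorescence ratio within library mean plus 5 SD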;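 note: higher score means more depolarization so channel activation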
TRPC4 inh: TRPC4 (mouse) channel inhibition; Q9QUQ5; HEK293 TRPC4beta/mu-opioid, DAMGO-evoked Fluo4 calcium flux; active compounds read low; B-score at 10 µM; actives 0.39% (n = 300,000); AID 2247;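 active = B-score over 3 SD under the library average, no early fluorescence shift, positive overall ratio signal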
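Assay system: HEK293 cells with stable TRPC4beta plus mu-opioid receptor expression. Dosing: single dose. Measured by: Fluo4 Ca2+ flux fluorescence. Also added: DAMGO in two steps, submaximal then maximal. Read-out: B score from integrated Fluo4 fluorescence ratio.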
TRPC6 inh: inhibitors of mouse TRPC6 channel; Q61143; HEK293-TRPC6, membrane potential dye, ACh-evoked depolarization; active compounds read low; B-score at 10 µM; actives 1.1% (n = 310,000); AID 2553;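 active = B-score under library mean minus 3 SD, initial fluorescence not abnormally high, positive integrated signal ratio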;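 note: B-score derived from integrated fluorescence ratio over the kinetic read; more negative B-score means stronger inhibition of depolarization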
Pemphigus Ab inh: human desmoglein-3 autoantibody binding inhibition. P32926. binding (percent of control), % at 10 µM. actives 0.48% (n = 310,000). DSG3-coupled beads, scFv-anti-DSG3-GFP binding, flow cytometry; active compounds read low;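 active = binding more than 3 SD below its plate's average and above zero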;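 note: hits lower antibody fragment binding to DSG3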
TRPC4 sel inh 2: second selectivity test of TRPC6 inhibitors: effect on mouse TRPC4; HEK293 TRPC4/MOR, membrane potential dye fluorescence; channel activated by saturating DAMGO dose; AID 2776; shares compounds with TRPC6 inh; inhibition, % at 10 µM; actives 42% (n = 920);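 active = compounds whose fluorescence signal differed from control wells by over 3 SD, either direction, in both duplicate plates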
TRPC4 spec: selectivity of TRPC6 inhibitors: effect on mouse TRPC4. shares compounds with TRPC6 inh. HEK293 TRPC4/mu-opioid, membrane potential fluorescence. activity change, negative = inhibition, % at 10 µM. actives 61% (n = 920);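 active = rise or fall in signal beyond 3 SD of buffer-only wells in both replicate plates, either sign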;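 note: integrated kinetic ratio of fluorescence range over baseline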
HEK293 MPD ctr 2-1: parental HEK293 nonspecific activity of TRPC6 inhibitors, second screen | shares compounds with TRPC6 inh | parental HEK293 membrane potential dye fluorescence; maximal acetylcholine challenge after compound addition | signal change vs control, % at 10 µM | actives 31% (n = 920);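 active = membrane potential signal moving either way by over 3 SD of the maximum-effect control, in both duplicate plates, meaning non-specific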
HEK293 MPD ctr-1: checks TRPC6 inhibitor effects in parental HEK293 cells; shares compounds with TRPC6 inh; parental HEK293 membrane potential dye fluorescence; membrane potential signal change, % at 10 µM; actives 60% (n = 920); AID 2780;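 active = membrane potential signal shifting up or down by more than 3 SD of buffer-only wells, on both duplicate plates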
HEK293 MPD ctr-2: parental HEK293 nonspecific activity of TRPC6 modulators | shares compounds with TRPC6 inh | membrane potential dye fluorescence | membrane potential signal change, % at 10 µM | actives 51% (n = 2,400) | AID 488924;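 active = membrane potential signal moves up or down beyond 5 SD from buffer-only wells, on both duplicate plates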
HEK293 MPD ctr 2-2: second check of TRPC6 modulator effects in parental HEK293 cells; membrane potential dye fluorescence; after compound, maximal acetylcholine stimulation; AID 488926; inhibition, % at 10 µM; shares compounds with TRPC6 inh; actives 14% (n = 2,400);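 active = membrane potential signal drops by more than 5 SD from the mean control signal, in both duplicate plates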;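 note: plate controls were acetylcholine ECmax control wells for no effect and buffer only wells for full effect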
TRPC4 ctr mod: selectivity of TRPC6 modulators against mouse TRPC4; actives 69% (n = 2,400); HEK293 TRPC4/mu-opioid, membrane potential fluorescence; shares compounds with TRPC6 inh; percent change from control (negative = decrease, positive = increase), % at 10 µM;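 active = membrane potential signal moved up or down beyond 5 SD of buffer control wells, in both duplicate plates, actives on both sides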;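 note: plate controls were assay buffer wells for no effect and DAMGO maximal-effect wells for full effect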
TRPC4 ctr inh 2: second check of whether TRPC6 modulators also affect mouse TRPC4; shares compounds with TRPC6 inh; HEK293 TRPC4/mu-opioid, membrane potential dye fluorescence; stimulated with maximal-effect DAMGO; inhibition, % at 10 µM; actives 55% (n = 2,400);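 active = drop in membrane potential signal beyond 5 SD of the control wells in both duplicate plates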;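 note: TRPC4 counter screen for TRPC6 hits run under conditions tuned for TRPC6 not TRPC4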
TRPC6 inh conf: mouse TRPC6 inhibitor confirmation; shares compounds with TRPC6 inh; HEK293-TRPC6, membrane potential dye, ACh-evoked depolarization; inhibition, % at 10 µM; actives 43% (n = 3,300); AID 488960;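 active = fluorescence ratio falls more than 5 SD below the full-stimulation control mean, in both duplicate runs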;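 note: integrated fluorescence ratio of peak minus minimum over baseline after agonist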
TRPC6 act conf: mouse TRPC6 activator confirmation. shares compounds with TRPC6 inh. activation, % at 10 µM. HEK293-TRPC6 membrane potential dye fluorescence, FDSS. actives 11% (n = 2,800);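 active = ratio signal rise beyond 5 SD above unstimulated control wells' mean, seen in both duplicate runs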;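 note: plate controls were buffer EC0 wells for no effect and acetylcholine ECmax response for full effect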
* hit, by the source's call; i = inactive; x = not tested or not shown; + = active, no number.

SMILES	TRPC4 potent	TRPC4 act	TRPC6 activator	TRPC4 inh	TRPC6 inh	Pemphigus Ab inh	HEK293 MPD ctr-2	HEK293 MPD ctr 2-2	TRPC4 ctr mod	TRPC4 ctr inh 2	TRPC6 inh conf	TRPC6 act conf	others
CCOC(=O)c1cnc2ccc(Br)cc2c1NCCCN1CCOCC1	i	i	i	i	i	92.6	x	x	x	x	x	x
COC(=O)c1ccc(-c2noc(CN3CCCCC3c3nccn3C)n2)cc1 (configuration not stated)	i	i	i	i	-5.09*	103.5	163.5%*	i	37.5%*	36.5%*	43.0%*	x
O=C(OC1CCN(c2ncc(C(F)(F)F)cc2Cl)CC1)c1ccccc1	i	i	i	i	i	99.0	x	x	x	x	x	x
CCN(CC)CCNC(=O)c1cc2c(=O)n(C)c3ccccc3c2s1	i	i	i	i	i	92.9	x	x	x	x	x	x
NS(=O)(=O)c1ccc(CCNCc2ccccc2OCc2ccc(Cl)cc2)cc1	i	i	i	-5*	-6.82*	109.4	x	x	x	x	61.5%*	i	TRPC4 sel inh 2=30.5%*;TRPC4 spec=i;HEK293 MPD ctr 2-1=i;HEK293 MPD ctr-1=2.1%*
O=C(O)CSc1ncnc2nc[nH]c12	i	i	i	i	i	98.9	x	x	x	x	x	x
NCCCCCc1nnc(SCc2ccc(Cl)cc2Cl)o1	i	i	i	i	-6.18*	107.9	i	i	13.5%*	53.0%*	i	x
COc1ccc(N(CC(=O)O)S(=O)(=O)c2ccc(C)cc2)cc1Cl	i	i	i	i	i	99.1	x	x	x	x	x	x
NC(=O)C(=O)N/N=C/c1cccc(C(F)(F)F)c1	i	i	i	i	i	96.3	x	x	x	x	x	x
O=C(OCCN1CCCCC1)C1(c2ccccc2)CCCC1	i	i	i	i	-7.36*	96.1	x	x	x	x	83.0%*	x	TRPC4 sel inh 2=i;TRPC4 spec=19.3%*;HEK293 MPD ctr 2-1=21.0%*;HEK293 MPD ctr-1=16.1%*
CCOC(=O)c1ccccc1NC(=O)c1c(F)c(F)c(F)c(F)c1F	i	i	i	i	-6.21*	99.2	i	i	i	i	i	i
Cc1cc(C)c2c(n1)nn1c(NCCCN(C)C)cc(C)nc21	i	i	i	i	i	101.0	x	x	x	x	x	x
Cc1ccc(CNc2ccc3c(c2)nc(C)n3C)cc1	i	i	i	i	-8.06*	113.9	x	x	x	x	66.0%*	i	TRPC4 sel inh 2=50.5%*;TRPC4 spec=-14.6%*;HEK293 MPD ctr 2-1=i;HEK293 MPD ctr-1=-175.5%*
NCCCCCc1nnc(SCC(=O)Nc2cccc(Cl)c2)o1	i	i	i	i	i	105.0	x	x	x	x	x	x
CC(=O)c1ccc(N2CCN(C(=O)CCC(=O)Nc3ccc4nc(N5CCN(C)CC5)cc(C)c4c3)CC2)cc1	i	i	13.1*	i	i	x	i	i	16.0%*	i	i	i
COc1ccc(S(=O)(=O)N2CCCCC2)cc1NS(=O)(=O)c1ccccc1	x	x	x	x	x	87.5	x	x	x	x	x	x
Cc1ccc(SCCNC(=S)Nc2ccc(C)c(C)c2)cc1	i	i	i	i	-5.66*	116.8	+	+	-266.5%*	77.0%*	i	i
Cc1cccc(-n2nc(C(=O)c3ccco3)cc(-c3nc4ccccc4[nH]3)c2=N)c1	i	i	i	i	-5.39*	71.3	i	i	20.0%*	45.0%*	i	i
Cc1nc2cc(NCc3ccc(Cl)cc3)ccc2n1C	i	i	i	i	-7.07*	115.7	x	x	x	x	60.0%*	i	TRPC4 sel inh 2=51.0%*;TRPC4 spec=-14.7%*;HEK293 MPD ctr 2-1=i;HEK293 MPD ctr-1=-300.0%*
N=c1c(C(=O)NCC2CCCO2)cc2c(=O)n3ccccc3nc2n1C1CCCC1 (configuration not stated)	i	i	i	i	-5.92*	94.0	i	i	i	i	i	i
CC(C)CN1CCC(=O)N(CCO)CC1	i	i	i	x	i	104.1	x	x	x	x	x	x
Cn1c(=O)n(C)c2cc([N+](=O)[O-])c(N3CCN(CCO)CC3)cc21	i	i	i	i	-6.8*	x	-370.0%*	70.0%*	-49.5%*	42.0%*	44.5%*	i
NNc1nc(-c2ccccc2Cl)nc2ccccc12	i	i	i	i	i	100.5	x	x	x	x	x	x
Cc1ccc(C)c(S(=O)(=O)Nc2cc3c4c(c2)CCC(=O)N4CCC3)c1	i	i	i	i	i	104.3	x	x	x	x	x	x
O=C(Cc1ccccc1)N/N=C/c1cc(Br)cc(Br)c1O	i	i	i	i	i	96.5	x	x	x	x	x	x
Cn1ccnc1C1CCCCN1Cc1nc(Cc2ccccc2F)no1 (configuration not stated)	i	i	i	i	-5.55*	118.9	i	i	i	i	67.0%*	i
